This note sets out measurements from ChEMBL document CHEMBL3112507 (Bioorg Med Chem, 2014).

Molecules are shown by their SMILES. Active and inactive are the calls of the source. The rule behind the calls is not given here.

Series [1] deals with T1, Polyunsaturated fatty acid 5-lipoxygenase (Homo sapiens) (UniProt P09917).
T1 sequence (whole entry): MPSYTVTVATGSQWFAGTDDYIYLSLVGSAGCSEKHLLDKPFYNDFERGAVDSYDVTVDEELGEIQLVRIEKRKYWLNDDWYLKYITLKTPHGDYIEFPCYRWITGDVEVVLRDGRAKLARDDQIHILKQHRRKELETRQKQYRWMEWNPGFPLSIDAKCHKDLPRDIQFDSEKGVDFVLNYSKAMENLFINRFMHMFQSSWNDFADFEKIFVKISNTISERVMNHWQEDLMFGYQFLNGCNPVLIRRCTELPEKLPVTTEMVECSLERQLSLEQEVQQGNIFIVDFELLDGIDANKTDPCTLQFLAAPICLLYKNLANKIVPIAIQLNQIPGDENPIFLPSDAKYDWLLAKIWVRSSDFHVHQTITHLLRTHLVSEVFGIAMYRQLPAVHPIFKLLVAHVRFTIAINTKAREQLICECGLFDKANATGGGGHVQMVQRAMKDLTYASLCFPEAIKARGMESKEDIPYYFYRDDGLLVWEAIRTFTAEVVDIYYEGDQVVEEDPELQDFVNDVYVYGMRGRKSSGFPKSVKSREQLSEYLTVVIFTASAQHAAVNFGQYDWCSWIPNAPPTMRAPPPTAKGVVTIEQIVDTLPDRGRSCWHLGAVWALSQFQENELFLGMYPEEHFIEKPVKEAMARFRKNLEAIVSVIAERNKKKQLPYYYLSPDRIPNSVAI
Kind of series: Inhibition of 5-LOX (unknown origin) using arachidonic acid as substrate at 10 uM after 5 mins by EIA. Summed up: (§1)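 Test compounds dissolved in DMSO at 0.01, 0.1, 1, 10 and 100 µM. Each was added to 5-LOX enzyme in assay buffer, and the reaction was started with arachidonic acid substrate. Plates were shaken 5 min, chromogen was added, shaken 5 min more, then read at 490 nm. Blanks were buffer plus AA; positive controls were enzyme plus AA. Run in duplicate, means with deviation <5% used. Percent inhibition was calculated from lipoxygenase activity; IC50 derived from the concentration series.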

The target in series [2] is T1, Polyunsaturated fatty acid 5-lipoxygenase (Homo sapiens). Kind of series: Inhibition of 5-LOX (unknown origin) using arachidonic acid as substrate at 100 uM after 5 mins by EIA. Summed up: as §1
Series [3] shares this target. In words: Inhibition of 5-LOX (unknown origin) using arachidonic acid as substrate at 1 uM after 5 mins by EIA. The gist of the method: as §1
Series [4] concerns the target T2, Polyunsaturated fatty acid 5-lipoxygenase (Homo sapiens, UniProt P09917).
T2 sequence (P09917 whole entry): T1 sequence (whole entry)
Kind of series: Inhibition of 5-LOX (unknown origin) using arachidonic acid as substrate after 5 mins by EIA. Summed up: as §1

The target in series [5] is T2, Polyunsaturated fatty acid 5-lipoxygenase. Kind of series: (§2) Inhibition of 5-LOX (unknown origin) by UV-Vis spectrophotometry. The gist of the method: (§3)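 UV–visible spectral titration of the compounds with 5-LOX. Association constant Ka was obtained from 1/(Af−Aobs) = 1/(Af−Afc) + 1/(Ka[Af−Afc][L]). Ki was calculated as IC50/(1+[L]/Kd) using IC50 values from the enzyme immunoassay.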

The target in series [6] is T1, Polyunsaturated fatty acid 5-lipoxygenase (Homo sapiens). The series is described as §2. The gist of the method:
as §3

For series [7], the target named is Prostaglandin G/H synthase 1 (Homo sapiens) (UniProt P23219). In words: Inhibition of COX1 (unknown origin) by EIA.
Prostaglandin G/H synthase 1 (Homo sapiens), sequence (P23219 whole entry): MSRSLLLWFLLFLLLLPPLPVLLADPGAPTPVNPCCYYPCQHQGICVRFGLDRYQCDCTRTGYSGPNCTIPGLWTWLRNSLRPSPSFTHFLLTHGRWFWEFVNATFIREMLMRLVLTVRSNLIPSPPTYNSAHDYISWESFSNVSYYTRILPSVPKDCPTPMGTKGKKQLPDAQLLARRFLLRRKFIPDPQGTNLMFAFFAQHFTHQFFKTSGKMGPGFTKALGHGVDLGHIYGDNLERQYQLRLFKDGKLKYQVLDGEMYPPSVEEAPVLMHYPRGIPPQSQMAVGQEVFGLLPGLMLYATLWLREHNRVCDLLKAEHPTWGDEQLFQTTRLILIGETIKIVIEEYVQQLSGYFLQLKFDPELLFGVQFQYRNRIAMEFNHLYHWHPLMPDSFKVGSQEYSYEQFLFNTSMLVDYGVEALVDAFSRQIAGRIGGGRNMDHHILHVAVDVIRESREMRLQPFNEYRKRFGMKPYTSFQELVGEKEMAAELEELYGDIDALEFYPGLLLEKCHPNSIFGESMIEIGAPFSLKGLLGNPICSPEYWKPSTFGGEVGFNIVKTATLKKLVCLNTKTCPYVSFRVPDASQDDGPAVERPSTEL
Series [8] deals with T3, Prostaglandin G/H synthase 2 (Homo sapiens) (UniProt P35354).
T3 sequence (whole entry): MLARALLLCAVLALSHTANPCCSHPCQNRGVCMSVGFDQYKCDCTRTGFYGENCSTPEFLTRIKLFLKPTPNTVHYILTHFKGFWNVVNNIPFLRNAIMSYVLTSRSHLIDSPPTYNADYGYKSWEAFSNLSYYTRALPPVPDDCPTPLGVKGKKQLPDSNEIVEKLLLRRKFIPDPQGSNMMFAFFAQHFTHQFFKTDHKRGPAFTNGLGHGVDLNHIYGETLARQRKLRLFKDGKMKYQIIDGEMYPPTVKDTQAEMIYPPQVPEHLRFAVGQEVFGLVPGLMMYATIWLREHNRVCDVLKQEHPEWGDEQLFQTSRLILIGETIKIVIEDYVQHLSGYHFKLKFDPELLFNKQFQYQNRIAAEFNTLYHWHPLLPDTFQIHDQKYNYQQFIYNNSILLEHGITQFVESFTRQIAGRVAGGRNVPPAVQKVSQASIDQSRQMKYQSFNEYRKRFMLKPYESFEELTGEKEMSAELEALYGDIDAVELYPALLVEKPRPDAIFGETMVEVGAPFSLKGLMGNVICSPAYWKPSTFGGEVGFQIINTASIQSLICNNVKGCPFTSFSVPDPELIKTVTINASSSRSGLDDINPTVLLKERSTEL
Kind of series: Inhibition of COX2 (unknown origin) by EIA.

The next series relates to HeLa. Kind of series: Cytotoxicity against human HeLa cells assessed as cell viability at […] after 15 to 45 hrs by MTT assay. The class given is cell-based.
In series [9] the target is Phospholipase A2 (Homo sapiens) (UniProt P04054). In words: Inhibition of PLA2 (unknown origin) by Ellman's method. For orientation: Ellman's reagent forms a yellow product with free thiols.
Phospholipase A2 (Homo sapiens), sequence (P04054 23-148 limits assumed): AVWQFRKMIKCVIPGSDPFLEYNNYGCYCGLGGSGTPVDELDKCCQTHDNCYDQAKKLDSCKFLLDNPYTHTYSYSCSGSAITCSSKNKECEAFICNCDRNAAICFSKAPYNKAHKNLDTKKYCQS
The target of series [10] is T1, Polyunsaturated fatty acid 5-lipoxygenase (Homo sapiens). Kind of series: Inhibition of 5-LOX (unknown origin) using arachidonic acid as substrate at 0.1 uM after 5 mins by EIA. The gist of the method: as §1
Series [11] has the same target. In words: Inhibition of 5-LOX (unknown origin) using arachidonic acid as substrate at 0.01 uM after 5 mins by EIA. The gist of the method: as §1
A short description of series [12]: Octanol-water partition coefficient, log P of the compound. In kind it is physicochemical.
Series [13] concerns the target T2, Polyunsaturated fatty acid 5-lipoxygenase. Kind of series: Inhibition of 5-LOX (unknown origin) using arachidonic acid as substrate after 5 mins by EIA in presence of pig liver esterase. The gist of the method:
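Same 5-LOX colorimetric immunoassay kit procedure (compounds at 0.01–100 µM in DMSO, AA substrate, chromogen, 490 nm, duplicates). Ester compounds were first treated with pig liver esterase, extracted per a reported procedure, before addition to the 5-LOX enzyme.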

As a reminder, the inhibition is the change of the read-out against control, counted positive when it falls. A word on the IC50: it is the point on the concentration scale where inhibition reaches its midpoint. A word on the Ki: it is a measure of affinity in units of concentration, obtained from inhibition or displacement. A higher Ki goes with a looser hold on the target. The term logP denotes the decadic logarithm of the partition coefficient of the neutral form, usually between octanol and water.

As to `Cc1ccc(S(=O)(=O)n2cc(C(=O)C(=O)NCC(=O)O)c3ccccc32)cc1`, the inhibition in [1] was found to be 91.2%; in [2], 97.5%; in series [3], 78.4%; in series [10], 63.5%; in series [11], 57.4%. Further, the IC50 in series [4] turned out to be 8.6 nM. Besides, in series [5], the Ki was found to be 8.4 nM. The same compound had a Ka in series [6] of 2.07 ×10⁶ /M. In addition, the inhibition entry in series [7], in [8] and in series [9] was “inactive” in each case. The Activity result in the series on HeLa is “Non-toxic”.
Consider `COC(=O)CNC(=O)C(=O)c1cn(S(=O)(=O)c2ccc(C)cc2)c2ccccc12`, for which the inhibition in [1] came out at 85%; in [2], 98%; in [3] it was 67.7%; in series [10] it was 51.5%; in [11] it was 50%. The logP in series [12] was 2.21. Moreover, the IC50 in [4] was 9.7 nM; in series [13] it was 8 nM. In series [5], this compound came in with an inhibition constant (Ki) of 9.5 nM. In addition, the Ka in series [6] amounted to 2.32 ×10⁶ /M. Moreover, the inhibition entry in series [7], in series [8] and in [9] was “inactive” throughout. Besides, the Activity entry in the series on HeLa was “Non-toxic”.
As to `COC(=O)[C@H]1CCCN1C(=O)C(=O)c1cn(S(=O)(=O)c2ccc(C)cc2)c2ccccc12`, the inhibition in series [1] turned out to be 69.3%; in series [2], 72%; in [3], 54.5%; in series [10], 48.7%; in series [11], 38.5%. Besides, the lipophilicity (logP) in [12] is 2.19. Moreover, the half-inhibitory concentration (IC50) in [4] worked out at 330 nM; in series [13] it was 750 nM. In addition, affinity in [5] was put at a Ki of 320 nM. For the same compound, in series [6], the Ka was 1.2 ×10⁵ /M. In addition, the inhibition result in [7], in series [8] and in series [9] was “inactive” in each case.
